From ChEMBL document CHEMBL1142380, “Synthesis, in vitro characterization, and radiolabeling of reboxetine analogs as potential PET radioligands for imaging the norepinephrine transporter” (Bioorg Med Chem, 2008)

How the values were obtained:
[1] = biological target: Sodium-dependent serotonin transporter (Homo sapiens, UniProt P31645); assay: Displacement of [3H]citalopram from human SERT expressed in HEK293 cells; type: cell-based
How it was run: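 Membranes from HEK-293 cells stably expressing hSERT, 30–70 µg protein, with [3H]citalopram. Buffer: 53 mM Tris, 126 mM NaCl, 5.3 mM KCl, pH 7.9. Incubated 2 h at room temperature. Competitor tested at 12 concentrations, 10^-13 to 10^-5 M, in triplicate. Ended by cold-buffer vacuum filtration on 0.3% PEI-soaked GF/B filters. Ki given as geometric mean of ≥3 separate assays.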

[2] = biological target: Sodium-dependent noradrenaline transporter (Homo sapiens, UniProt P23975); assay: Displacement of [3H]nisoxetine from human NET expressed in HEK293 cells; type: cell-based
How it was run: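 Membranes from HEK-293 cells stably expressing hNET (grown in DMEM, 10% FBS, Geneticin), 30–70 µg protein per tube, with [3H]nisoxetine. Buffer: 53 mM Tris, 320 mM NaCl, 5.3 mM KCl, pH 7.4 at 4 °C. Incubated 4 h at 4 °C. Competitor tested at 12 concentrations, 10^-13 to 10^-5 M, in triplicate. Filtered on PEI-soaked GF/B filters. Ki given as geometric mean of ≥3 assays.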

Homo sapiens [3] = organism: Homo sapiens; assay: Selectivity ratio of Ki for human DAT to Ki for human NET
Homo sapiens [4] = organism: Homo sapiens; assay: Selectivity ratio of Ki for human SERT to Ki for human NET
[5] = biological target: Sodium-dependent dopamine transporter (Homo sapiens, UniProt Q01959); assay: Displacement of [125I]RTI-55 from human DAT expressed in HEK-293 cells
Sequence of Sodium-dependent dopamine transporter (Q01959 whole entry): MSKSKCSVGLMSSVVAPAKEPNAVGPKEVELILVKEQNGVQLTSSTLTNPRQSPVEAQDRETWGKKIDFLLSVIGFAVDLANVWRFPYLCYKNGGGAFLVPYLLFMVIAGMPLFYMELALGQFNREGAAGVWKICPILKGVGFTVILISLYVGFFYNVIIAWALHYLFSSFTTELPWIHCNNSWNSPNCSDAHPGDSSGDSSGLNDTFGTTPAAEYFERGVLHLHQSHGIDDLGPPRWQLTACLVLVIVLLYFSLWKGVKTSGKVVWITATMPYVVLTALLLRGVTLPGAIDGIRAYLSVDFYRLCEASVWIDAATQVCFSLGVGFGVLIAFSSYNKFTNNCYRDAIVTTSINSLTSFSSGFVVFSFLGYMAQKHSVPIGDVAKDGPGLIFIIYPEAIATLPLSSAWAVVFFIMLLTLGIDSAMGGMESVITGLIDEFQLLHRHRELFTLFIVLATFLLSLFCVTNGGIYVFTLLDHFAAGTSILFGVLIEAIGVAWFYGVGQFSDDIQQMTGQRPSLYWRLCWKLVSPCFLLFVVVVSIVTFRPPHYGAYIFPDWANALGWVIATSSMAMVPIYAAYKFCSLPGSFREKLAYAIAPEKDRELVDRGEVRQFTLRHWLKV

Sequence of Sodium-dependent noradrenaline transporter (P23975 whole entry): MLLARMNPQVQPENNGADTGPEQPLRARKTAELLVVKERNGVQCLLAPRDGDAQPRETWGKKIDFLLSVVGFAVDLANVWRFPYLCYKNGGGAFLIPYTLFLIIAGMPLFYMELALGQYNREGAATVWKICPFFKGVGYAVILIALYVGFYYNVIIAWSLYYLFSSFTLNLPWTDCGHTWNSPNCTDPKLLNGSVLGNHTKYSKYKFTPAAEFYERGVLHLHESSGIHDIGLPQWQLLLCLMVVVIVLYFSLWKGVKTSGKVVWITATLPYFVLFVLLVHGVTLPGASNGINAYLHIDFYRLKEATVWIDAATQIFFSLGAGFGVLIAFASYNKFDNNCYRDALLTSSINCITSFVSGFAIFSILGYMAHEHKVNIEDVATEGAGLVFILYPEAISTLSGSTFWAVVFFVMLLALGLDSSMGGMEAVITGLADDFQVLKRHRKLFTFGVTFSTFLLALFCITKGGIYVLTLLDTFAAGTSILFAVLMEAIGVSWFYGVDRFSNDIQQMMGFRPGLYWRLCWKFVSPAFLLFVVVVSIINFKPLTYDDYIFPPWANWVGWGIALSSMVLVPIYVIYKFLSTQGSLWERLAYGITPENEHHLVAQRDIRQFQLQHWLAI
Sequence of Sodium-dependent serotonin transporter (P31645 whole entry): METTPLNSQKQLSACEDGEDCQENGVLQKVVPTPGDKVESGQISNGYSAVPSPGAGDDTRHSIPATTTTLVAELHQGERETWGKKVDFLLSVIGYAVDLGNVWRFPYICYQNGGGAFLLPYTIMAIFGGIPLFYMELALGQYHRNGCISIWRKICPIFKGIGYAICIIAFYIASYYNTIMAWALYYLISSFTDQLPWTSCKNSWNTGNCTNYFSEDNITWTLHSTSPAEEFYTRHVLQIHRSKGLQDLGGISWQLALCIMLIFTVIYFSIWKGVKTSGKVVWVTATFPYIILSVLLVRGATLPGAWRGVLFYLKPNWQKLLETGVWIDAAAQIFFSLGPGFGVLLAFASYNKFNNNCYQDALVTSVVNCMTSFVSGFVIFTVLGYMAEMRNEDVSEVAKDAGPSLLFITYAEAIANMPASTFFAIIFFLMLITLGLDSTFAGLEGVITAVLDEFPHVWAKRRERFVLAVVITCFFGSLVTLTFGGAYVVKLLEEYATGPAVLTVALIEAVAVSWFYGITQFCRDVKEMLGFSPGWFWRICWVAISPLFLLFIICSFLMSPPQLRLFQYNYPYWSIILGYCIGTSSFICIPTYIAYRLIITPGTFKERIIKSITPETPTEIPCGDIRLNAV

SMILES | Ki [1] | Ki [2] | Ratio Ki (Homo sapiens [3]) | Ratio Ki (Homo sapiens [4]) | Ki [5]
FCCOc1ccccc1S[C@@H](c1ccccc1)[C@@H]1CNCCO1 | 733 nM | 1 nM | > 10000 | 733 | > 10000 nM
COc1ccccc1O[C@@H](c1ccccc1)[C@@H]1CNCCO1 | 185 nM | 0.95 nM | > 10000 | 195 | > 10000 nM
COC(=O)c1ccccc1O[C@@H](c1ccccc1)[C@@H]1CNCCO1 | 614 nM | 1.32 nM | > 2000 | 465 | > 3000 nM
COC(=O)c1ccccc1S[C@@H](c1ccccc1)[C@@H]1CNCCO1 | 498 nM | 1.35 nM | > 20000 | 369 | > 30000 nM

Stronger by Ki [1], values ahead:

Ki [1] | Ki [2] | Ratio Ki (Homo sapiens [3]) | Ratio Ki (Homo sapiens [4]) | Ki [5] | SMILES
90.9 nM | 2.06 nM | > 3000 | 44 | > 6000 nM | CSc1ccccc1O[C@@H](c1ccccc1)[C@@H]1CNCCO1
9.69 nM | 0.76 nM | > 4000 | 13 | > 4000 nM | COc1ccccc1S[C@@H](c1ccccc1)[C@@H]1CNCCO1
121 nM | 1.21 nM | > 7000 | 100 | > 9000 nM | FCCCOc1ccccc1S[C@@H](c1ccccc1)[C@@H]1CNCCO1
